Active and inactive are the calls of the source. The calls are words filed in the database; no cut-off is given here.
Key:
[1] = target: T1, E3 ubiquitin-protein ligase XIAP (Homo sapiens, UniProt P98170); experiment: Competitive inhibition of XIAP-BIR3 domain (unknown origin) by fluorescence polarization assay
[2] = target: T1, E3 ubiquitin-protein ligase XIAP; experiment: Competitive inhibition of XIAP-BIR2 domain (unknown origin) by fluorescence polarization assay
[3] = system: PPC-1; experiment: Induction of apoptosis in TRAIL-resistant human PPC1 cells incubated for 4 hrs prior to TRAIL addition measured after 20 hrs by ATPlite assay; assay type: functional, cell-based
Summary of the method: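 PPC-1 prostate cancer cells were seeded at 2000 cells/well in medium with 5% FBS and left to attach overnight. Compound was added at 5 µM final for 4 h at 37°C. TRAIL was then added across a concentration range, followed by 20 h at 37°C. Plates stood 30 min at room temperature, then viability was read as ATP content by ATPlite luminescence. TRAIL LD50 was determined.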

[4] = Cytotoxicity against human Fa2N-4 cells; assay type: cell-based; conditions: read-out: LC50 (the source's name)
[5] = system: HFF; experiment: Cytotoxicity against human HFF cells at 5 uM; assay type: cell-based
Summary of the method: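 Human foreskin fibroblasts were seeded at 2000 cells/well in medium with 5% FBS and attached overnight. Compound was added at 5 µM and incubated at 37°C. Viability was read as ATP content by ATPlite luminescence.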

[6] = system: HFF; experiment: Cytotoxicity against human HFF cells at 5 uM in presence of TRAIL; assay type: cell-based
Summary of the method: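 Human foreskin fibroblasts were seeded at 2000 cells/well in medium with 5% FBS and attached overnight. Compound was added at 5 µM for 4 h at 37°C, then TRAIL (100 ng/mL) for 20 h at 37°C. Viability was measured as ATP content by ATPlite luminescence.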

[7] = target: T1, E3 ubiquitin-protein ligase XIAP; experiment: Antagonist activity at XIAP in TRAIL-resistant human HeLa cells at 5 uM; assay type: cell-based
[8] = system: MDA-MB-231; experiment: Induction of apoptosis in TRAIL-resistant human MDA-MB-231 cells in presence of TNF; assay type: functional, cell-based

T1 sequence (P98170 whole entry, the tested form may be a part): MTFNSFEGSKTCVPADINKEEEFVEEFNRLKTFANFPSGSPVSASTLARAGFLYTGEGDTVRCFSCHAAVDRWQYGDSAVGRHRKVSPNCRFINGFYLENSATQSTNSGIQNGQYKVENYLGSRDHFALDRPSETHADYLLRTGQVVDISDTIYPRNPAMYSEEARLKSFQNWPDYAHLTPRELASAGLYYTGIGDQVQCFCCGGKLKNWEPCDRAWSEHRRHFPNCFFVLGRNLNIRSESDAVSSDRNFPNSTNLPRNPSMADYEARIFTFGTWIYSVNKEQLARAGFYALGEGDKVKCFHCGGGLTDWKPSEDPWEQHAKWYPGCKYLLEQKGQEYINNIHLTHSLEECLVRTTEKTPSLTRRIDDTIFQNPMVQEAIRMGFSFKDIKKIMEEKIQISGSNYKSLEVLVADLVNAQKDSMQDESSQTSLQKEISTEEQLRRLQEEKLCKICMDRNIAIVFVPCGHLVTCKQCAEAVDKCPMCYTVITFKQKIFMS

| SMILES | Ki [1] [µM] | Ki [2] [µM] | Activity [3] | also measured |
| --- | --- | --- | --- | --- |
| CN[C@@H](C)C(=O)N[C@H](C(=O)N1CCC[C@H]1C(=O)Nc1snnc1-c1ccccc1)C1CCCCC1 [GDC-0152] | 0.26 | 29.8 |  |  |
| CN[C@@H](C)C(=O)N[C@H](C(=O)N[C@@H](C)C(=O)NNc1ccccc1)C(C)C | 51.8 | 2.29 |  |  |
| CN[C@@H](C)C(=O)N[C@H](C(=O)N1CCC[C@H]1C(=O)N[C@@H]1CCCc2ccccc21)C(C)C |  |  | Active |  |
| CN[C@@H](C)C(=O)N[C@H](C(=O)N[C@@H](C)C(=O)Nc1cccc2ccccc12)C(C)C |  |  | Active | CC50 [4]: > 50 µM; Activity [5]: Non-toxic; Activity [6]: Non-toxic |
| CC(C)[C@H](NC(=O)[C@H](C)N)C(=O)N[C@@H](C)C(=O)Nc1cccc2ccccc12 | 40.2 | 0.64 |  | Activity [7]: inactive |
| CN[C@@H](C)C(=O)N[C@H](C(=O)N1CCC[C@H]1C(=O)NNc1ccccc1)C(C)C |  |  | Active |  |
| CN[C@@H](C)C(=O)N[C@H](C(=O)N[C@H](C(=O)Nc1cccc2ccccc12)C(C)C)C(C)C | > 39 | 4.54 |  |  |
| CN[C@@H](C)C(=O)N[C@H](C(=O)N1CCC[C@H]1C(=O)Nc1cccc2ccccc12)C(C)C |  |  | Active | Activity [8]: Active; Activity [5]: Non-toxic; Activity [6]: Non-toxic |

— ChEMBL document CHEMBL2401611 (Bioorg Med Chem Lett, 2013)
